# Sampled rows, rich in hits. Any-hit rate of the full collection: about 1.4%.
# Diaph act CS: counter-screen for diaphorase-based assays: diaphorase activators and chemical reducers. activation factor at 20 µM. Diaphorase/resazurin coupled assay, resorufin fluorescence, 16 min; hits give high values; 1 = vehicle wells, 0 = NADH-free wells. 190,000 compounds, 0.005% hits;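 active = diaphorase activity raised at least twofold by the compound at 20 µM; inactive = activation factor below 2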
#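 test system = bacterial diaphorase enzyme (C. kluyveri) | quantity = enzyme 0.07 U/mL final | reagent = NADH substrate 0.114 mM plus resazurin dye 0.1 mM, final | incubation = 16 min enzyme reaction, ambient temperature | buffer or medium = HEPES pH 7.4 buffer with MgCl2 and Tween 20 | signal = fluorescence of resorufin, 544 nm excitation, 590 nm emission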
# GSH fluor: compound fluoresces at 488/530 nm on GSH beads. fluorescence (KMESF) at 10 µM. GSH beads flow cytometry, compound fluorescence 488/530 nm; hits give high values. 190,000 compounds, 0.25% hits; in the data active = fluorescence above about 89;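 note: glutathione beads carrying GST-tagged Bcl family fusion proteins plus one bare bead set; values are compound well signal with DMSO vehicle wells as background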
# PMI act satM6P: increases human PMI activity with near-saturating mannose 6-phosphate; coupled PMI enzyme assay, resazurin fluorescence, 20 min; hits give high values; 1 = untreated enzyme, 0 = substrate-free blank; activation factor at 20 µM; 190,000 compounds, 0.34% hits;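 active = activation factor of 2 or more at 20 µM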
#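 Material: human phosphomannose isomerase with PGI, G6PDH, diaphorase coupling enzymes. Quantity: 15 ng/mL PMI. Medium: HEPES pH 7.4 buffer with MgCl2 and Tween-20. Reagent: Near-saturating mannose-6-phosphate, 1.0 mM. Compound: 20 µM single dose. Times: enzyme reaction with compound 20 min at room temperature. Detection: resorufin fluorescence at Ex 544/Em 590 nm.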
# Avidin fluor: compound fluoresces at 488/530 nm on avidin beads; 220,000 compounds, 0.38% hits; AID 1775; compound fluorescence 488/530 nm, flow cytometry; hits give high values; fluorescence (KMESF) at 10 µM; in the data active = fluorescence above about 47
# PMI activator: increases human mannose-6-phosphate isomerase activity; P34949; purified human PMI, coupled resazurin fluorescence, 20 min; hits give high values; 1 = vehicle control, 0 substrate-free wells; activation factor at 20 µM; 190,000 compounds, 0.005% hits; AID 1214;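 active = activation factor of 2 or more at 20 µM, relative to plate controls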
# p47phox inh: blocks human p47phox regulatory protein of NADPH oxidases; 220,000 compounds, 0.53% hits; P14598; p47phox/p22phox peptide binding, fluorescence polarization, 2 h; inhibition, % at 24.7 µM;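 active = inhibition above about 30%, limit read from the data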;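 note: 0% = p47phox with labelled peptide and 100% = labelled peptide alone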
# Target sequence (P14598 whole entry, looked up): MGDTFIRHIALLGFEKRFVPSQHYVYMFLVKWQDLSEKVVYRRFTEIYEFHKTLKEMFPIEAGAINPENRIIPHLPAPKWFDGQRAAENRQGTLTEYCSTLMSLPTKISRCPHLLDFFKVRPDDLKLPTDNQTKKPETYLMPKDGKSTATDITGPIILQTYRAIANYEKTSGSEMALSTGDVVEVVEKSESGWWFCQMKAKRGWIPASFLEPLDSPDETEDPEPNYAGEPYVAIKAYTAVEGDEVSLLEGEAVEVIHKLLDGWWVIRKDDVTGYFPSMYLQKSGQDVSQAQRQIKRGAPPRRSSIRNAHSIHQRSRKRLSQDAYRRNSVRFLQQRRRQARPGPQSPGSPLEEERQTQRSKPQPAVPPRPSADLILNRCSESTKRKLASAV
# * marks the source's active call; other numbers are inactive results; . = not tested or not shown; + = active, no number; ! = not active in a repeat.
SMILES,Diaph act CS,GSH fluor,PMI act satM6P,Avidin fluor,PMI activator,p47phox inh
O=C(NCc1cn(-c2ccccc2)nc1-c1ccccc1)c1ccc([N+](=O)[O-])cc1,0.8,26,0.9,18,0.9,-18.2
Cc1ccc(-c2nc(N)s[n+]2-c2ccccc2)cc1,0.7,4,0,1,-0.1,93.0*
Cc1ccc2c(c1)/C(=C/c1ccco1)C(=O)N2,0.6,7,1,26,1,-12.0
COc1ccccc1NC(=S)NC(C)=O,0.9,9,1.1,10,1,0.7
COc1ccccc1N1CC(C)C(=O)NC1=S (centres undefined),0.9,6,1,1,1.1,3.2
CC(=O)Nc1ccc(/C=N/NS(=O)(=O)c2cc(C)ccc2C)cc1,.,.,.,3,.,3.1
Cc1ccccc1OCC(=O)Nc1ccccc1N1CCOCC1,0.9,26,0.9,35,0.9,-2.9
C/C(=N\Nc1cccc(Cl)c1)c1ccc(-n2ccnc2)cc1,0.9,21,2.6*,12,1.8,-9.5
Cc1cc(C)n2cc(CSc3ncn[nH]3)nc2n1,0.9,19,1.1,10,1.1,4.1
CCCCN(CC)Cc1ccc(CNC(=O)Nc2ccc(OCC)cc2)o1,1,34,1.1,87*,1,-7.3
CC(=O)Nc1cccc(NC(=O)c2cc(-c3cccnc3)nc3ccc(Br)cc23)c1,1.1,17,1.1,11,1.1,-23.0
COc1ccc(C2CC(c3cccs3)=NN2c2nc(-c3ccccc3)cs2)cc1OC (centres undefined),1,29,2.1*,18,1.6,-61.3
CC[n+]1c(/C=C2/C=C(C)CC(C)(C)C2)sc2ccc(OC)cc21,1,30,1.8,95*,1.3,-117.1
Cc1c(C(=O)OC(C)C)[nH]c2c1C(=O)CC(C)(C)C2,1,13,1,33,1,-6.6
O=C(Nc1cccc(F)c1)c1ccc(CSc2ccccc2)o1,0.9,6,0.9,3,0.8,-1.1
O=C1NCCN1c1ccc(CN2CCN(C3CCCCC3)C(CCO)C2)cc1 (centres undefined),0.9,12,0.9,7,0.9,64.0*
Cc1ccc(C(C(=O)NCc2ccco2)N(Cc2ccco2)C(=O)CNC(=O)c2ccco2)cc1 (centres undefined),0.9,27,1,13,1,67.2*
O=C1CSC(c2ccccc2F)N1c1ccccc1 (centres undefined),0.9,14,1,4,1,-2.8
Cc1c(C(=O)OC(C)C)[nH]c2c1C(=O)CCC2,0.9,24,1,11,1,+
COc1cc(C(C)=O)ccc1Oc1ncnc2c1cnn2-c1ccccc1,0.9,9,1.1,7,1,-12.7
COc1ccc(O)c(/C=N/NC(=O)c2cc(=O)[nH]c3ccccc23)c1,.,.,.,5,.,-6.9
CN(C)C(CNS(=O)(=O)c1ccc(Br)cc1)c1cccnc1 (centres undefined),1,10,1.1,32,1.1,-9.7
CS(=O)(=O)N1CCN(c2ccc([N+](=O)[O-])c(N3CCOCC3)c2)CC1,0.8,8,0.8,28,0.9,-8.9
CS(=O)(=O)N1CCN(c2ccc([N+](=O)[O-])c(NCCN3CCOCC3)c2)CC1,0.9,22,0.9,7,1,144.5*
CCOc1ccc(-n2c(C)nc3cc(C(=O)NCCN4CCOCC4)ccc32)cc1,0.9,104*,1,7,1,-15.8
SMILES,Diaph act CS,GSH fluor,PMI act satM6P,Avidin fluor,PMI activator,p47phox inh
C(#Cc1ccccc1)C[N+]1(CC#Cc2ccccc2)CCCC1,0.8,10,0.9,14,1,-5.3
O=C(Nc1cc(C(F)(F)F)ccc1N1CCCCC1)c1ccc(Br)o1,0.9,13,1.1,34,1,-0.6
Cc1ccccc1OCc1n(CC(=O)OC2CC(C)CCC2C(C)C)c2ccccc2[n+]1C (centres undefined),1.2,8,1.1,12,1.1,38.6*!
CCOc1ccc(C(=O)Nc2cc(-c3nc4ccccc4[nH]3)ccc2C)cc1[N+](=O)[O-],0.9,26,1,65*,0.9,-21.3
Cc1ccc(N/C(CSC(N)=O)=N/S(=O)(=O)c2ccccc2)cc1,1,38,1,1,1,-8.0
O=C1CCN(C(=O)Nc2cccc(Cl)c2)N1,0.9,35,1.5,13,1.2,-18.3
CC(C)(C)c1ccc(CN2N=Nc3ccccc3S2(=O)=O)cc1,0.6,16,0.9,17,0.8,33.5*
COc1ccc(C(=O)Nc2nnc(CCS(=O)(=O)c3ccc(C)cc3)s2)cc1,0.9,10,1,25,1.1,-7.7
CSC1=NC(=O)/C(=C\c2cccc3ccccc23)S1,1,11,1.3,200*,1.7,4.1
Cc1nnc(SCC(=O)NC(=O)NC(C)C)s1,0.9,12,1.1,27,1.1,-15.3
COC(=O)C1=C(C)OC(N)=C(C#N)C1c1cc(C)sc1C (centres undefined),0.9,273*,0.9,7,0.9,-12.9
Cc1ccc(S(=O)(=O)N2CCCC(CCC(=O)NCc3ccccc3F)C2)s1 (centres undefined),0.9,23,1.2,9,1.1,-5.6
O=C(NCc1ccccc1)c1c[nH]c2cc3c(cc2c1=O)OCCO3,0.9,89*,1,5,0.9,-24.9
Cc1cccc(NC(=O)Cn2c(O)c(N=NC(=O)c3ccccc3O)c3ccccc32)c1,1.1,8,1.1,8,0.9,32.7*
Fc1ccc(OCc2nc3ccccc3s2)cc1,1,17,0.8,8,0.9,-8.8
O=C1c2ccccc2C(=O)C12OC2c1cccc2ccccc12 (centres undefined),0.7,14,1.4,9,1.3,-4.5
Cc1ccc(SCC(=O)Nc2ccccc2C(=O)N2CCOCC2)cc1,1,20,0.9,12,0.9,-0.9
CCCCCCc1cc2cc(-c3nnc(-c4ccccc4OC)o3)c(=O)oc2cc1O,0.9,248*,1,5,0.9,-82.1
C1CN(CC2CCN(c3nc4nonc4nc3N3CCSCC3)CC2)CCO1,0.8,15,0.9,10,0.8,33.8*
Cc1cc(N)n(-c2cc(C)c3ccccc3n2)n1,0.8,35,0.9,26,0.6,-4.6
